Measured values reported in publication PMC11348385 (RSC Advances, 2024).
Several values for one entry are separate records, joined by “and”; a condition that tells them apart may be missing. Equal entries are not always repeated.

Columns and labels:
[1] = tested on: MCF-7 cell line; experiment: MTT colorimetric cytotoxicity assay, MCF-7; assay type: cell-based, human; conditions: for IC50: Homo sapiens, MCF7, 72 h, read-out: IC50 MCF-7; for Selectivity index: folds more toxic regarding MCF-7 than VERO cells: VERO vs MCF-7; for selectivity class against MCF-7: high SI ≥ 5, moderate SI > 2, low SI < 2, vs VERO
[2] = tested on: HepG2 cell line; experiment: MTT colorimetric cytotoxicity assay, HepG2; assay type: cell-based, human; conditions: for IC50: Homo sapiens, HepG2, 72 h, read-out: IC50 HepG2; for Selectivity index: folds toxic in HepG2 than in VERO cells: VERO vs HepG2; for selectivity class against HepG2: high SI ≥ 5, moderate SI > 2, low SI < 2, vs VERO
[3] = molecular target: VEGFR-2 (Homo sapiens, UniProt P35968); experiment: In vitro VEGFR-2 kinase assay; assay type: biochemical
[4] = tested on: MCF-7 cells; experiment: Cell cycle distribution; assay type: cell-based, human; conditions: MCF-7, 2.3 μM 4b, 24 h, mean ± SEM
Outline: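 MCF-7 cells treated with 2.3 μM test compound for 24 h, harvested and stained with propidium iodide. DNA content was analysed for distribution across G1, S and G2/M phases, with an untreated control alongside. Values are mean ± SEM of three independent experiments.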

[5] = tested on: MCF-7 cells; experiment: Annexin V / propidium iodide double staining apoptosis assay; assay type: cell-based, human; conditions: MCF-7, IC50 of 4b, 24 h
[6] = tested on: BAX; experiment: BAX expression level in MCF-7 cells; assay type: cell-based, human; conditions: MCF-7, IC50 of 4b
Outline: (§1)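 Test compound given to MCF-7 cells for 24 h; Bax and Bcl-2 expression levels then determined. Each is expressed as fold change versus untreated control cells, and the Bax/Bcl-2 ratio is calculated from these fold changes.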

[7] = tested on: Bcl-2; experiment: Bcl-2 expression level in MCF-7 cells; assay type: cell-based, human; conditions: MCF-7, IC50 of 4b, 24 h, mean ± SEM
[8] = tested on: BAX/Bcl-2 ratio; experiment: BAX/Bcl-2 ratio in MCF-7 cells; assay type: cell-based, human; conditions: MCF-7, IC50 of 4b
Outline: as §1

Chain of VEGFR-2 (P35968 20-1356): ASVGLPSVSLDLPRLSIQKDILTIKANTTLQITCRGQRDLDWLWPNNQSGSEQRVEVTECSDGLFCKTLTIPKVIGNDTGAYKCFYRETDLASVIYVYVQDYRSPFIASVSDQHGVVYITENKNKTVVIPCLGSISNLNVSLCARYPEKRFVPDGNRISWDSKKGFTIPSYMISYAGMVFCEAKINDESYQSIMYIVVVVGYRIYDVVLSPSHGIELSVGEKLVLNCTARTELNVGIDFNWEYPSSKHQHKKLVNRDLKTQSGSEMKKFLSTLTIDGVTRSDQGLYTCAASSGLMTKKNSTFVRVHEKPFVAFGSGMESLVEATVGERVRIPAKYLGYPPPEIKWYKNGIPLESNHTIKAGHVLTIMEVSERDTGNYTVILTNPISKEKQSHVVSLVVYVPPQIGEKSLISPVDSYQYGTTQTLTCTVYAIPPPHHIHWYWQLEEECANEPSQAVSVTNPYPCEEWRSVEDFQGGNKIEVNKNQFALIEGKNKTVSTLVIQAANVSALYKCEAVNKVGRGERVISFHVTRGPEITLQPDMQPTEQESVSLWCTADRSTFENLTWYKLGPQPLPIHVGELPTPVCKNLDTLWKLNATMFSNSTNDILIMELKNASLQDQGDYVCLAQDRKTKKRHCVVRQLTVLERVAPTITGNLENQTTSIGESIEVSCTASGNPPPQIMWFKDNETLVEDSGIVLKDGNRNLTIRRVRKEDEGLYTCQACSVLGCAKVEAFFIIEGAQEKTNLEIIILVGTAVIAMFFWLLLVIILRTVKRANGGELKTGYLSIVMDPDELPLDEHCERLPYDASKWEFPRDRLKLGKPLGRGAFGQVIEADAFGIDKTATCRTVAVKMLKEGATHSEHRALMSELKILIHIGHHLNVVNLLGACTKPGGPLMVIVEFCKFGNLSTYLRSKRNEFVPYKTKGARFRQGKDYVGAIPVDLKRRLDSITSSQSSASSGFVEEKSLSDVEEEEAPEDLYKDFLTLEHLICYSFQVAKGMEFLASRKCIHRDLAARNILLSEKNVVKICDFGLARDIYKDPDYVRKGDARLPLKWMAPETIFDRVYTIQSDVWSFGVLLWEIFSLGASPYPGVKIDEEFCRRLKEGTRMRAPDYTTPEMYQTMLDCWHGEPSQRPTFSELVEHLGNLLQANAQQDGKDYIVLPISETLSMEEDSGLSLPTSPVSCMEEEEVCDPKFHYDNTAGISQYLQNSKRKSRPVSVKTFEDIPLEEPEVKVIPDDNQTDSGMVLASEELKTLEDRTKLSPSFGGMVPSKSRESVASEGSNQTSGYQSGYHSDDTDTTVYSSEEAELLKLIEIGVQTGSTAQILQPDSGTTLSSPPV

| SMILES | IC50 [3] [nM] | IC50 [1] [nM] | Selectivity index: folds more toxic regarding MCF-7 than VERO cells [1] [folds] | selectivity class against MCF-7 [1] | IC50 [2] [nM] | Selectivity index: folds toxic in HepG2 than in VERO cells [2] [folds] | also measured |
| --- | --- | --- | --- | --- | --- | --- | --- |
| Clc1ccc(-c2nnc(Nc3ccc(C4=NNC(c5ccccc5)C4)cc3)c3ccccc23)cc1 (stereo not drawn) [Compound 3a, 4-(4-Chlorophenyl)-N-(4-(5-phenyl-4,5-dihydro-1H-pyrazol-3-yl)phenyl)phthalazin-1-amine] | 1250 ± 50 | 1160 ± 10 | 4.09 | moderate selectivity | 1270 ± 30 | 3.74 | selectivity class against HepG2 [2]: moderate selectivity |
| COc1ccc(C2CC(c3ccc(Nc4nnc(-c5ccc(Cl)cc5)c5ccccc45)cc3)=NN2)cc1 (stereo not drawn) [Compound 3e, 4-(4-Chlorophenyl)-N-(4-[5-{4-methoxyphenyl}-4,5-dihydro-1H-pyrazol-3-yl]phenyl)phthalazin-1-amine] | 120 ± 20 | 80 ± 10 | 40.25 |  |  | 16.95 |  |
| Oc1ccc(C2CC(c3ccc(Nc4nnc(-c5ccc(Cl)cc5)c5ccccc45)cc3)=NN2)cc1 (stereo not drawn) [Compound 3d, 4-(3-[4-{(4-[4-Chlorophenyl]phthalazin-1-yl)amino}phenyl]-4,5-dihydro-1H-pyrazol-5-yl)phenol] | 700 ± 50 | 740 ± 10 | 5.88 |  | 150 | 29.00 |  |
| O=c1nc(-c2ccc(Nc3nnc(-c4ccc(Cl)cc4)c4ccccc34)cc2)cc(-c2ccc(Cl)cc2)[nH]1 [Compound 4b, 6-(4-Chlorophenyl)-4-(4-[{4-(4-chlorophenyl)phthalazin-1-yl}amino]phenyl)pyrimidin-2(1H)-one] | 90 ± 20 | 60 ± 10 | 50.00 |  | 60 ± 10 | 50.00 | DNA content % G1 [4]: 53.96 ± 2.15%; DNA content % S [4]: 39.12 ± 1.92%; early apoptosis, folds over the control [5]: more than 25 folds; % Apoptosis Early ([5]; mean ± SEM): 15.06% and 15.06 ± 0.91%; % Apoptosis Late ([5]; mean ± SEM): 6.72 ± 0.31%; % Necrosis ([5]; mean ± SEM): 4.66% and 4.66 ± 0.19%; boost of Bax level vs control [6]: approximately 3 folds; Gene expression fold change BAX ([6]; 24 h, mean ± SEM): 3.3282 ± 0.67; Gene expression fold change Bcl-2 [7]: 0.374 ± 0.02; boost of Bax/Bcl2 ratio compared to the control [8]: approximately 8 folds; Gene expression fold change BAX/Bcl-2 ratio ([8]; 24 h, mean ± SEM): 8.25 ± 0.71 |
| Oc1ccccc1C1CC(c2ccc(Nc3nnc(-c4ccc(Cl)cc4)c4ccccc34)cc2)=NN1 (stereo not drawn) [Compound 3c, 2-(3-[4-{(4-[4-Chlorophenyl]phthalazin-1-yl)amino}phenyl]-4,5-dihydro-1H-pyrazol-5-yl)phenol] | 840 ± 50 | 880 ± 30 | 4.67 | moderate selectivity | 1250 ± 20 | 3.29 | selectivity class against HepG2 [2]: moderate selectivity |
| S=c1nc(-c2ccc(Nc3nnc(-c4ccc(Cl)cc4)c4ccccc34)cc2)cc(-c2ccc(Cl)cc2)[nH]1 [Compound 5b, 6-(4-Chlorophenyl)-4-(4-[{4-(4-chlorophenyl)phthalazin-1-yl}amino]phenyl)pyrimidin-2(1H)-thione] | 130 ± 30 | 110 ± 10 | 28.64 |  | 150 ± 10 | 21.00 |  |
| Clc1ccc(-c2nnc(Nc3ccc(C4=NNC(c5ccc(Cl)cc5)C4)cc3)c3ccccc23)cc1 (stereo not drawn) [Compound 3b, 4-(4-Chlorophenyl)-N-(4-(5-(4-chlorophenyl)-4,5-dihydro-1H-pyrazol-3-yl)phenyl)phthalazin-1-amine] | 800 ± 50 | 830 ± 20 | 5.12 |  |  | 5.31 |  |
| CNC(=O)c1cc(Oc2ccc(NC(=O)Nc3ccc(Cl)c(C(F)(F)F)c3)cc2)ccn1 [Sorafenib, sorafenib, reference compound] |  | 50 ± 10 |  |  | 30 ± 10 |  |  |

More lines, main results first:

| IC50 [3] [nM] | SMILES | IC50 [1] [nM] | Selectivity index: folds more toxic regarding MCF-7 than VERO cells [1] [folds] | selectivity class against MCF-7 [1] | IC50 [2] [nM] | Selectivity index: folds toxic in HepG2 than in VERO cells [2] [folds] | also measured |
| --- | --- | --- | --- | --- | --- | --- | --- |
| 150 ± 30 | O=c1nc(-c2ccc(Nc3nnc(-c4ccc(Cl)cc4)c4ccccc34)cc2)cc(-c2ccccc2)[nH]1 [Compound 4a, 4-(4-[{4-(4-Chlorophenyl)phthalazin-1-yl}amino]phenyl)-6-phenylpyrimidin-2(1H)-one] |  | 25.00 |  | 290 ± 10 | 13.79 |  |
| 750 ± 50 | S=c1nc(-c2ccc(Nc3nnc(-c4ccc(Cl)cc4)c4ccccc34)cc2)cc(-c2ccccc2)[nH]1 [Compound 5a, 4-(4-[{4-(4-Chlorophenyl)phthalazin-1-yl}amino]phenyl)-6-phenylpyrimidin-2(1H)-thione] | 860 ± 10 | 4.79 | moderate selectivity | 800 ± 20 | 5.15 |  |
